One data set relates to L6. Put plainly: Cytotoxicity against rat L6 cells by alamar blue assay. In kind it is cell-based.
The subject of data set [1] is Trypanosoma brucei rhodesiense. Put plainly: Antitrypanosomal activity against Trypanosoma brucei rhodesiense STIB900 infected in NMRI mouse assessed as effect on survival days at 5 mg/kg, ip […] measured up to 60 days. The class given is functional. The note with it: route intraperitoneal.
A further data set concerns Plasmodium falciparum. Put plainly: Antiplasmodial activity against Plasmodium falciparum K1 infected in human RBC after 48 hrs by [3H]-hypoxanthine incorporation assay. In kind it is functional, organism-based. An outline of the steps:
(§1)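 Parasites were Trypanosoma brucei rhodesiense STIB900 and Plasmodium falciparum K1. Values are averages of duplicate determinations.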

Data set [2] is described as follows: Selectivity index, ratio of IC50 for rat L6 cells to IC50 for Trypanosoma brucei rhodesiense STIB900. The note with it: L6 cells versus Trypanosoma brucei rhodesiense STIB900, read-out: Ratio IC50. The class given is toxicity, cell-based. In short, it runs like this:
(§2)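 Ratio of IC50 in cultured L6 rat myoblasts (Alamar Blue read-out) to IC50 against P. falciparum K1 or T. b. rhodesiense STIB900. Parasite values are the average of duplicate determinations.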

For data set [3], the system named is Trypanosoma brucei rhodesiense. Put plainly: Antitrypanosomal activity against Trypanosoma brucei rhodesiense STIB900 after 70 hrs by alamar blue assay. The note with it: STIB900, 70 h. In kind it is functional, organism-based. An outline of the steps: as §1
Data set [4] in a line: Selectivity index, ratio of IC50 for rat L6 cells to IC50 for Plasmodium falciparum K1. The class given is toxicity, cell-based. The note with it: L6 cells versus Plasmodium falciparum K1, read-out: Ratio IC50. In short, it runs like this: as §2
For data set [5], the system named is Trypanosoma brucei rhodesiense. Put plainly: Antitrypanosomal activity against Trypanosoma brucei rhodesiense STIB900 infected in NMRI mouse assessed as parasitemia free host at 5 mg/kg, ip administered 2 days after post infection for 4 consecutive days measured up to 60 days. In kind it is functional, organism-based. Also noted: dose 5 mg/kg.
The test system of data set [6] is Trypanosoma brucei rhodesiense. Put plainly: Antitrypanosomal activity against Trypanosoma brucei rhodesiense STIB900 infected in NMRI mouse assessed as effect on survival days at 20 mg/kg, ip administered 2 days after post infection for 4 consecutive days measured up to 60 days. The note with it: route intraperitoneal. The class given is functional.

The source made the active and inactive calls. No cut-off for these calls is given here. Some results are limits rather than exact numbers.

Take `N=C(N)c1ccc(OCCCCCOc2ccc(C(=N)N)cc2)cc1` [PENTAMIDINE]: the half-inhibitory concentration (IC50) with L6 was found to be 6000 nM; with Plasmodium falciparum it was 6.4 nM. The Survival in [1] was >45 days.

`Cl.N=C(N)c1ccc(-c2ccc(-c3ccc(C(=N)N)s3)o2)cc1`: the selectivity ratio in data set [2] is 1820; in data set [4] it was 626. Further, the IC50 was 10900 nM in the data set with L6, 6 nM in [3] and 17.4 nM in the data set with Plasmodium falciparum. Besides, the thermal shift (ΔTm) in the data set on Nucleic Acid was 14.1 °C. Further, in data set [5], the outcome was inactive. The Survival in data set [1] amounted to 16.75 days.

As for `Cl.N=C(N)c1ccc(-c2ccc(-c3ccc(C(=N)N)o3)s2)cc1`, the values for the selectivity ratio in data set [2] and in data set [4] were 14900 and 32600, respectively. The IC50 worked out at 29300 nM in the data set with L6, 2 nM in [3] and 0.9 nM in the data set on Plasmodium falciparum. In addition, the thermal shift (ΔTm) in the data set with Nucleic Acid amounted to 13.1 °C. The Survival in data set [1] is >46.5 days.

For `Cl.N=C(N)c1ccc(-c2ccc(-c3ccc(C(=N)N)s3)s2)cc1`, the selectivity ratio in data set [2] is 3000; in data set [4], 576. For the same compound, the IC50 with L6 came to 6000 nM; in [3], 2 nM; in the data set on Plasmodium falciparum, 10.4 nM. Further, the ΔTm in the data set with Nucleic Acid worked out at 18.1 °C. Moreover, the result in [5] was inactive. The Survival in [1] stood at 25.25 days.

As for `N=C(N)c1ccc(-c2ccc(-c3ccc(C(=N)N)cc3)o2)cc1` [FURAMIDINE], the outcome in data set [5] was Active. Moreover, the Survival in [1] was >46 days.

Turning to `Cl.N=C(N)c1ccc(-c2ccc(-c3ccc(C(=N)N)o3)o2)cc1`, the selectivity ratio in data set [2] worked out at 3150; in data set [4], 910. Further, the IC50 with L6 amounted to 37800 nM; in data set [3] it was 12 nM; in the data set on Plasmodium falciparum it was 41.5 nM. The Survival in data set [6] is >45.5 days. Also, in the data set with Nucleic Acid, the thermal shift (ΔTm) came to 8.5 °C.

Take `Cl.N=C(N)c1ccc(-c2ccc(-c3ccc(C(=N)N)s3)s2)cn1`: the selectivity ratio in data set [2] turned out to be 1000; in data set [4], 1740. Moreover, the figures for the concentration for half-maximal inhibition (IC50) (in the data set with L6; in data set [3]; in the data set with Plasmodium falciparum) were 4000 nM, 4 nM and 2.3 nM, respectively. Besides, in the data set with Nucleic Acid, the thermal shift (ΔTm) is 16.6 °C. The Survival in data set [1] was determined as 49 days.

Turning to `Cl.N=C(N)c1ccc(C#Cc2ccc(-c3ccc(C(=N)N)o3)o2)cc1`, the figures for the selectivity ratio in data set [2] and in data set [4] were 1500 and 4470, respectively. The IC50 with L6 was 63000 nM; in [3], 42 nM; in the data set on Plasmodium falciparum, 14.1 nM. The shift in melting temperature (ΔTm) in the data set with Nucleic Acid turned out to be 4 °C. Also, in [5], the result was inactive. The Survival in data set [1] turned out to be 15.25 days.

In the case of `Cl.N=C(N)c1ccc(-c2ccc(-c3ccc(C(=N)N)o3)o2)cn1`, the selectivity ratio in data set [2] stood at 6420; in data set [4] it was 38500. Further, the concentration for half-maximal inhibition (IC50) with L6 came out at 38500 nM; in data set [3] it was 6 nM; with Plasmodium falciparum, 1 nM. In the data set on Nucleic Acid, the ΔTm came to 5.5 °C. The outcome in data set [5] was inactive. Moreover, the Survival in data set [1] is 41.75 days.
